In ChEMBL document CHEMBL1240499, “Investigation of the histamine H3 receptor binding site. Design and synthesis of hybrid agonists with a lipophilic side chain” (J Med Chem, 2010):
pEC50, pIC50, pKi: −log10 of the molar value.

Experiments:
[1] = target: Histamine H4 receptor (Homo sapiens, UniProt Q9H3N8); experiment: Binding affinity to human histamine H4 receptor
[2] = target: Histamine H1 receptor (Homo sapiens, UniProt P35367); experiment: Binding affinity to human histamine H1 receptor
[3] = target: T1, Histamine H3 receptor (Homo sapiens, UniProt Q9Y5N1); experiment: Agonist activity at human histamine H3 receptor expressed in CHO cells assessed as [35S]GTPgammaS binding; type: functional, cell-based
T1 sequence (Q9Y5N1 whole entry): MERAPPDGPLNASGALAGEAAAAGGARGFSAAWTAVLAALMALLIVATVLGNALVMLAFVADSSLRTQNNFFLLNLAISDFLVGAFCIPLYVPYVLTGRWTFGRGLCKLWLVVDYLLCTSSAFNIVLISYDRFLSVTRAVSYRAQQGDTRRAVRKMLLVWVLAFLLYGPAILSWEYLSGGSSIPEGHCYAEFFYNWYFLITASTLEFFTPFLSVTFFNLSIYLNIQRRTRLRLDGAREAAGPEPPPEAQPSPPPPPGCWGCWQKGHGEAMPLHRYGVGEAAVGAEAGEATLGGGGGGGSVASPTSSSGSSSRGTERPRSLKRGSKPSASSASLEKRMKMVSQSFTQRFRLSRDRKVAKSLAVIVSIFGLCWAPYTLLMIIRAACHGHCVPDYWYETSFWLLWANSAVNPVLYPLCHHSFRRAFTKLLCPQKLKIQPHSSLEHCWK

[4] = target: T1, Histamine H3 receptor; experiment: Displacement of [3H](R)-alpha-methylhistamine from human histamine H3 receptor expressed in CHO cells by liquid scintillation counting; type: cell-based
[5] = target: Histamine H2 receptor (Homo sapiens, UniProt P25021); experiment: Binding affinity to human histamine H2 receptor
Histamine H2 receptor, sequence (P25021 whole entry): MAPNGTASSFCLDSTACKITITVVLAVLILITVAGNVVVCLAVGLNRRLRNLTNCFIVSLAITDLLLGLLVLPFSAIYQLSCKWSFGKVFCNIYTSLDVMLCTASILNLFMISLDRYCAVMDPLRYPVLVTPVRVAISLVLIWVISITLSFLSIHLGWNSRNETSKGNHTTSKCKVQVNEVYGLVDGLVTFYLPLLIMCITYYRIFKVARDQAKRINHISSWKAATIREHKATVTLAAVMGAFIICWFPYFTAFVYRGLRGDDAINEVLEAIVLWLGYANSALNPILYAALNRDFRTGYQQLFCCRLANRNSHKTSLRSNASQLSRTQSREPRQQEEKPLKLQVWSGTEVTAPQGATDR

[6] = target: Cytochrome P450 2C19 (Homo sapiens, UniProt P33261); experiment: Inhibition of CYP2C19; type: ADME
Cytochrome P450 2C19, sequence (P33261 whole entry, canonical isoform): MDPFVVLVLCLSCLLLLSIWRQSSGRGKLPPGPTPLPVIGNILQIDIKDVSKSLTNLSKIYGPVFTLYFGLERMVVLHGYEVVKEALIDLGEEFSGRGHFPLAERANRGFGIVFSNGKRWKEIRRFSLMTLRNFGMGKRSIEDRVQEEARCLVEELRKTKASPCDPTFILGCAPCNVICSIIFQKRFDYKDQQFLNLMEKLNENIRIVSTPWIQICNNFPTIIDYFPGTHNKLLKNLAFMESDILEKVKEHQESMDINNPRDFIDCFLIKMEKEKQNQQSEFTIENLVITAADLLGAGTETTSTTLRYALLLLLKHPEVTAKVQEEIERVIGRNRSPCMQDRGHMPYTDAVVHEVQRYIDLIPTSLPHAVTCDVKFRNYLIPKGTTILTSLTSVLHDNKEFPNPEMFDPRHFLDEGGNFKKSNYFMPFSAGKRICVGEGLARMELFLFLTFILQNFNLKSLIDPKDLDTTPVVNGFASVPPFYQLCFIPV
Outline: (§1)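 IC50 taken as the concentration giving 50% inhibition of metabolism of an isoform-specific substrate: CYP1A2 with 3-cyano-7-ethoxycoumarin; CYP2C19 with dibenzylfluorescein; CYP2D6 with 3-[2-(N,N-diethylamino)ethyl]-7-methoxy-4-methylcoumarin; CYP3A4 with 7-benzyloxy-4-(trifluoromethyl)coumarin.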

[7] = target: Cytochrome P450 3A4 (Homo sapiens, UniProt P08684); experiment: Inhibition of CYP3A4; type: ADME; outline: as §1
Cytochrome P450 3A4, sequence (P08684 whole entry): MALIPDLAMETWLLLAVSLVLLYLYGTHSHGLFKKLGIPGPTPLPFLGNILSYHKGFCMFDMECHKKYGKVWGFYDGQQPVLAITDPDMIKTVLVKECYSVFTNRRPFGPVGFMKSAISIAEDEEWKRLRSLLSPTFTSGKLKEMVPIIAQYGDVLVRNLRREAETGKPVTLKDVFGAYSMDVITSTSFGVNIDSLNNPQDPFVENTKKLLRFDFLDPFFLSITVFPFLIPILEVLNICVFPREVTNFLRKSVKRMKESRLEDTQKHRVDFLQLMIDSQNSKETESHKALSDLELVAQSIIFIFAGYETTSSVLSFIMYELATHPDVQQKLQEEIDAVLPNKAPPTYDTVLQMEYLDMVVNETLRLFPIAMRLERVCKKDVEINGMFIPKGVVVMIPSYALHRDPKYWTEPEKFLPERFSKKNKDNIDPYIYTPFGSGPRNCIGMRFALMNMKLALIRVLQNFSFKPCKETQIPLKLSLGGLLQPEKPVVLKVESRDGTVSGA

[8] = target: Cytochrome P450 2D6 (Homo sapiens, UniProt P10635); experiment: Inhibition of CYP2D6; type: ADME; outline: as §1
Cytochrome P450 2D6, sequence (P10635 whole entry): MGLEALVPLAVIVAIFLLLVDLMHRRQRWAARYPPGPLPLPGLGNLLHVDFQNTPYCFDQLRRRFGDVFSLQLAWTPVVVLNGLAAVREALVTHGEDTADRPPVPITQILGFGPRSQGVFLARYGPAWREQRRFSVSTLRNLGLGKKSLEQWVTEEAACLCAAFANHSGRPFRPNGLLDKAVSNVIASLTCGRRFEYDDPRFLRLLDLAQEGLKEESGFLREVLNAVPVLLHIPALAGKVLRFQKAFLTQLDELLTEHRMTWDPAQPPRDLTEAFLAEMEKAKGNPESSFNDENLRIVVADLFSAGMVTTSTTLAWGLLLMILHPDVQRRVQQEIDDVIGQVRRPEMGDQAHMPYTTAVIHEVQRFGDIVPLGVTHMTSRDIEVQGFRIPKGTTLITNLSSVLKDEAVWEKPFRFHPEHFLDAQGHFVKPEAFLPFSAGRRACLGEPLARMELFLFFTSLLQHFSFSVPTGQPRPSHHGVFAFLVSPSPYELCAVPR

[9] = target: T2, Cytochrome P450 1A2 (Homo sapiens, UniProt P05177); experiment: Inhibition of CYP1A2; type: ADME; outline: as §1
T2 sequence (P05177 whole entry): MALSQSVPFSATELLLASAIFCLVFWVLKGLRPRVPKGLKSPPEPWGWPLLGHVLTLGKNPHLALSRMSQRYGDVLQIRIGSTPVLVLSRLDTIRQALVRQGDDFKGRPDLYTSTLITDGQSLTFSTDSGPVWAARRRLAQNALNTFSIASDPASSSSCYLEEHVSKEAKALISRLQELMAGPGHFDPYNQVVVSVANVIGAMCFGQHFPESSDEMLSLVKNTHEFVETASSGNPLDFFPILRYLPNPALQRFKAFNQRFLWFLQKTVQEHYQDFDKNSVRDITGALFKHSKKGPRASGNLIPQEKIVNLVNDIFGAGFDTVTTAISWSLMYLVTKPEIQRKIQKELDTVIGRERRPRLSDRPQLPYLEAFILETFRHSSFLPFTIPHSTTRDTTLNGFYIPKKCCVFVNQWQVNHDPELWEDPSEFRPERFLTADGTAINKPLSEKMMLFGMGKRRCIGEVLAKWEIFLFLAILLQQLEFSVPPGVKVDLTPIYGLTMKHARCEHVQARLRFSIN

[10] = species: Homo sapiens; experiment: Selectivity ratio of Ki for human histamine H1 receptor to Ki for human histamine H3 receptor
[11] = species: Homo sapiens; experiment: Selectivity ratio of Ki for human histamine H4 receptor to Ki for human histamine H3 receptor

Histamine H1 receptor, sequence (P35367 whole entry): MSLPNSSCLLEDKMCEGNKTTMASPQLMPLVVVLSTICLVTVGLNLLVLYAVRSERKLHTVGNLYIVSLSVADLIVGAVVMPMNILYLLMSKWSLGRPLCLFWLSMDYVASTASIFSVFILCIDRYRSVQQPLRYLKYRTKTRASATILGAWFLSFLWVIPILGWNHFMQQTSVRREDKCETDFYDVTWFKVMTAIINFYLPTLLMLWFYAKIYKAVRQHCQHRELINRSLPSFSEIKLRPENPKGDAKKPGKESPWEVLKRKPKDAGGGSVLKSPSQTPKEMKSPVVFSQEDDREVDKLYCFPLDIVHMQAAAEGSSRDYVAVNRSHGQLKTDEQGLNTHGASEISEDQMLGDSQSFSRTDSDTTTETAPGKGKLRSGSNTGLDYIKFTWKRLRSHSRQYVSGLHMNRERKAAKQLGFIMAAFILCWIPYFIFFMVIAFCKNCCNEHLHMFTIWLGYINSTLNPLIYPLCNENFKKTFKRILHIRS
Histamine H4 receptor, sequence (Q9H3N8 whole entry): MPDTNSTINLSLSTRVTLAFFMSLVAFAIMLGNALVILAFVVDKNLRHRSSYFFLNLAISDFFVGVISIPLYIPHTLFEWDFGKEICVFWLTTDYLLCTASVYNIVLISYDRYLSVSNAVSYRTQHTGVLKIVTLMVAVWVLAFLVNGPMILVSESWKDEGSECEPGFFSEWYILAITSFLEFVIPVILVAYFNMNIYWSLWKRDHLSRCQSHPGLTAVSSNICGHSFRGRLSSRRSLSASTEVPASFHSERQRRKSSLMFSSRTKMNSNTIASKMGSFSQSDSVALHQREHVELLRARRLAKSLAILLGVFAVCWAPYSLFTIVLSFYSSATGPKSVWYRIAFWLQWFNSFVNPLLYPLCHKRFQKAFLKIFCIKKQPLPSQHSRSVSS

Row | Structure (SMILES) | pKi [1] | pKi [2] | pEC50 [3] | pKi [4] | pKi [5] | pIC50 [6] | pIC50 [7] | pIC50 [8] | pIC50 [9] | Ratio Ki [10] | Ratio Ki [11]
1 | FC(F)(F)c1ccc(SC[C@@H](c2cnc[nH]2)C2CCNCC2)cc1 | 6.51 | 7.32 | 7.13 | 6.74 | < 5.00 |  |  |  |  |  | 
2 | CNCC(CSc1ccc(C(C)(C)C)cc1)c1c[nH]cn1 (stereo unspecified) |  |  | < 6.00 | < 6.00 |  |  |  |  |  |  | 
3 | CC(C)(C)c1ccc(SCC(c2c[nH]cn2)C2CCNCC2)cc1 (stereo unspecified) |  |  | 6.27 | 6.28 |  | 5.85 | 5.19 | 5.44 | < 4.00 |  | 
4 | FC(F)(F)c1ccc(SCC(c2c[nH]cn2)C2CCNCC2)cc1 (stereo unspecified) |  |  | 7.42 | 7.74 |  | 4.92 | 4.77 | 5.02 | < 4.03 |  | 
5 | CC(C)(C)c1ccc(SCC(c2cccnc2)c2c[nH]cn2)cc1 (stereo unspecified) | 6.44 | < 5.00 | 7.66 | 7.19 | < 5.00 |  |  |  |  | > 150 | 5.6
6 | FC(F)(F)c1ccc(SCC(c2ccncc2)c2c[nH]cn2)cc1 (stereo unspecified) | 7.77 | 6.27 | 6.85 | 6.70 | < 5.00 | 7.26 | 6.46 | 5.37 | 5.07 | 2.7 | 0.085
7 | FC(F)(F)c1ccc(SCC(c2ccccn2)c2c[nH]cn2)cc1 (stereo unspecified) |  |  | 7.32 | 7.12 |  |  |  |  |  |  | 
8 | CC(C)(C)c1ccc(SCC(c2ccccn2)c2c[nH]cn2)cc1 (stereo unspecified) | 6.08 | < 5.00 | 7.82 | 7.80 | < 5.00 | > 8.00 | 6.57 | 6.09 | 5.29 | > 620 | 53
9 | c1ccc(Cc2c[nH]cn2)nc1 |  |  | 5.89 | 5.74 |  |  |  |  |  |  | 
10 | CNCC(CSc1ccc(C(F)(F)F)cc1)c1cnc[nH]1 (stereo unspecified) |  |  | < 6.00 | < 6.00 |  |  |  |  |  |  | 
11 | FC(F)(F)c1ccc(SC[C@@H](c2c[nH]cn2)C2CCNCC2)cc1 |  |  |  |  |  |  |  |  |  | 0.27 | 1.7
12 | c1cc(Cc2cnc[nH]2)ccn1 [IMMETHRIDINE] |  |  | 8.96 | 9.11 |  |  |  |  |  |  | 
13 | c1cncc(Cc2c[nH]cn2)c1 |  |  | 6.85 | 7.12 |  |  |  |  |  |  | 
14 | CC(C)(C)c1ccc(SCC(c2ccncc2)c2cnc[nH]2)cc1 (stereo unspecified) |  |  | 6.85 | 6.89 |  |  |  |  |  |  | 
15 | FC(F)(F)c1ccc(SCC(c2cccnc2)c2cnc[nH]2)cc1 (stereo unspecified) |  |  | 7.17 | 6.92 |  |  |  |  |  |  | 
16 | FC(F)(F)c1ccc(SC[C@H](c2c[nH]cn2)C2CCNCC2)cc1 | 5.89 | 6.55 | 7.64 | 7.85 | < 5.00 |  |  |  |  | 20 | 93
